Here are results for twelve compounds from ChEMBL document CHEMBL1121439, “Accumulation of drugs by guinea pig isolated atria. Quantitative correlations” (J Med Chem, 1980).

Molecules are shown by their SMILES.

One series is filed under the species Cavia porcellus. Briefly: Ability to bind to guinea pig atrial homogenate. The settings on record: Cardiac atrium. A digest of the protocol:
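Guinea pig left and right atria were blotted 90 s, weighed, and homogenized (6%, g/v) in ice-cold 0.067 M Sørensen phosphate buffer, pH 7.4, for three 20-s bursts. Radiolabeled drug (3.3×10^-6 M) was incubated with 4% (g/v) homogenate for 90 min at room temperature under partial saturation. Total aliquot and supernatant after 145000g, 15 h, 25 °C were counted. Result given as log B/F.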

The nature of series [1]: Tested for the dissociation constant of the compound. The series is classed as ADME.
The nature of series [2]: Partition coefficient (logP). Particulars: octanol/water. The series is classed as physicochemical.
In series [3] the target is T1, Albumin (Homo sapiens, UniProt P02768). The series is described as follows: Ability to bind to human serum albumin (HSA).
For series [4], the target named is T1, Albumin. The series is described as follows: Ability to bind to human serum albumin. In outline: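 Purified human serum albumin, 4% (g/v), with radiolabeled drug at 3.3×10^-6 M in 0.067 M Sørensen phosphate buffer pH 7.4 (partial saturation). Incubated 90 min at room temperature. Radioactivity counted in an aliquot before and after centrifugation at 145000g for 15 h at 25 °C. Binding expressed as log B/F.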

T1 sequence (P02768 whole entry): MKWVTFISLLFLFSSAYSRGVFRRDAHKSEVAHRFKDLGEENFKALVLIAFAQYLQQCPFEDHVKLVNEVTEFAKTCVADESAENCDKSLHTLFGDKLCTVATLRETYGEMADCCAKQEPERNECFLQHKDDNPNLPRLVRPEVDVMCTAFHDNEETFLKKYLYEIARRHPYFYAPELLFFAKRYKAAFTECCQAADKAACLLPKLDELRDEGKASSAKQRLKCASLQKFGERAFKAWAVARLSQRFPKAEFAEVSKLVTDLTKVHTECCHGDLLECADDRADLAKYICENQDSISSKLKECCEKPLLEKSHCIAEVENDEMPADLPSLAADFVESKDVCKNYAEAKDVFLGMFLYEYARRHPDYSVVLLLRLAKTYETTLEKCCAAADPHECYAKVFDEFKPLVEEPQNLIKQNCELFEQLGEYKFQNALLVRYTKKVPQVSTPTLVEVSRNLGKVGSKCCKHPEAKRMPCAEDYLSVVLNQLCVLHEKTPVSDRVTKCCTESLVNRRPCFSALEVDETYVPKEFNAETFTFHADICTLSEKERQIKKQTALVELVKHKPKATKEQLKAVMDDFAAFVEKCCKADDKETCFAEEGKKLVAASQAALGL

Compound `COc1ccc(CCN(C)CCCC(C#N)(c2ccc(OC)c(OC)c2)C(C)C)cc1OC` (configuration not stated) showed a Log B/F in the series listed under Cavia porcellus of 0.114. Besides, in series [1], the pKa was found to be 9.2.

With `OC[C@H]1O[C@@](CO)(O[C@H]2O[C@H](CO)[C@@H](O)[C@H](O)[C@H]2O)[C@@H](O)[C@@H]1O`, the Log B/F in the series listed under Cavia porcellus was -4.

Compound `C=CCc1ccccc1OCC(O)CNC(C)C` (configuration not stated) [ALPRENOLOL] displayed a Log B/F in the series listed under Cavia porcellus of -0.158. The logP in series [2] (read-out: logP) was found to be 3.1.

Turning to `CCCNC(C)C(=O)Nc1c(C)csc1C(=O)OC` (configuration not stated) [ARTICAINE], the Log B/F in the series filed under Cavia porcellus was -0.739; at Albumin [3], -0.281. Also, the logP in series [2] stood at 2.41. Also, the pKa in series [1] came out at 7.8.

Consider `O=C1CCC(c2ccccc2)(C2CCN(Cc3ccccc3)CC2)C(=O)N1` (configuration not stated) [BENZETIMIDE], for which the “Log B/F” value on Albumin [4] was 0.087; in the series filed under Cavia porcellus, -0.184. Moreover, in series [2] (read-out: logP), the logP worked out at 3.55.

Turning to `C[C@@H]1C[C@H]2[C@@H]3CCC4=CC(=O)C=C[C@]4(C)[C@@]3(F)[C@@H](O)C[C@]2(C)[C@@]1(O)C(=O)CO` [DEXAMETHASONE], in series [2] (read-out: logP), the logP amounted to 1.74.

For `C[C@H]1O[C@@H](O[C@H]2[C@@H](O)C[C@H](O[C@H]3[C@@H](O)C[C@H](O[C@H]4CC[C@@]5(C)[C@H](CC[C@@H]6[C@@H]5CC[C@]5(C)[C@@H](C7=CC(=O)OC7)CC[C@]65O)C4)O[C@@H]3C)O[C@@H]2C)C[C@H](O)[C@@H]1O` [DIGITOXIN], the logP in series [2] (read-out: logP) stood at 1.76. Also, the “Log B/F” value at Albumin [3] is on record as 3.222.

Turning to `O=C(O)[C@H]1O[C@@H](O)[C@H](O)[C@@H](O)[C@@H]1O` [GLUCURONATE], the Log B/F was -4 in the series listed under Cavia porcellus and -2 at Albumin [3]. For the same compound, in series [2] (read-out: logP), the log partition coefficient (logP) is -2.57. Also, the pKa in series [1] amounted to 3.2.

`COc1ccc2c(c1)c(CC(=O)O)c(C)n2C(=O)c1ccc(Cl)cc1` [INDOMETHACIN]: the log partition coefficient (logP) in series [2] (read-out: logP) is 2.

Turning to `COCCc1ccc(OCC(O)CNC(C)C)cc1` (configuration not stated) [METOPROLOL], in series [2] (read-out: logP), the logP was determined as 2.34.

As for `CCC1(c2ccccc2)C(=O)NC(=O)NC1=O` [PHENOBARBITAL], the logP in series [2] (read-out: logP) worked out at 1.43. Besides, the “Log B/F” value on Albumin [3] is 0.11. The pKa in series [1] came out at 7.5.

Take `CCC(c1ccccc1)c1c(O)c2ccccc2oc1=O` (configuration not stated) [PHENPROCOUMON]: the logP in series [2] (read-out: logP) was found to be 3.62. Further, the “Log B/F” value on Albumin [3] was found to be 2.128. The same compound showed a pKa in series [1] of 5.
